According to ChEMBL document CHEMBL2203265, “Discovery of tetrahydropyridopyrimidine phosphodiesterase 10A inhibitors for the treatment of schizophrenia” (Bioorg Med Chem Lett, 2012):
Values after ≈ are worked out from the molar mass of the structure shown. Active and inactive are the calls of the source. The calls are words filed in the database; no cut-off is given here.

Legend:
[1] = test system: Rattus norvegicus; experiment: Toxicity in rat assessed as decrease in lean body mass at 4 mg/kg, po administered for 7 days relative to vehicle-treated control; type: organism-based; parameters: dose 4 mg/kg, route oral; conditions: in vivo, 168 h
How it was run: (§1)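 Rats given chronic dosing over 7 days. Body weight gain, total body fat and lean body mass recorded at the end of treatment and compared with a vehicle-treated group for statistical significance; n = 12 per group.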

[2] = test system: Rattus norvegicus; experiment: Toxicity in rat assessed as decrease in total body fat at 4 mg/kg, po administered for 7 days relative to vehicle-treated control; type: organism-based; parameters: dose 4 mg/kg, route oral; conditions: in vivo, 168 h; how it was run: as §1
[3] = test system: Rattus norvegicus; experiment: Toxicity in rat assessed as decrease in weight gain at 4 mg/kg, po administered for 7 days relative to vehicle-treated control; type: organism-based; parameters: dose 4 mg/kg, route oral; conditions: in vivo, 168 h; how it was run: as §1
[4] = Solubility of the compound at pH 7; type: physicochemical; conditions: buffer
[5] = biological target: cAMP and cAMP-inhibited cGMP 3',5'-cyclic phosphodiesterase 10A (Homo sapiens, UniProt Q9Y233); experiment: Inhibition of PDE10A
cAMP and cAMP-inhibited cGMP 3',5'-cyclic phosphodiesterase 10A, sequence (Q9Y233 whole entry): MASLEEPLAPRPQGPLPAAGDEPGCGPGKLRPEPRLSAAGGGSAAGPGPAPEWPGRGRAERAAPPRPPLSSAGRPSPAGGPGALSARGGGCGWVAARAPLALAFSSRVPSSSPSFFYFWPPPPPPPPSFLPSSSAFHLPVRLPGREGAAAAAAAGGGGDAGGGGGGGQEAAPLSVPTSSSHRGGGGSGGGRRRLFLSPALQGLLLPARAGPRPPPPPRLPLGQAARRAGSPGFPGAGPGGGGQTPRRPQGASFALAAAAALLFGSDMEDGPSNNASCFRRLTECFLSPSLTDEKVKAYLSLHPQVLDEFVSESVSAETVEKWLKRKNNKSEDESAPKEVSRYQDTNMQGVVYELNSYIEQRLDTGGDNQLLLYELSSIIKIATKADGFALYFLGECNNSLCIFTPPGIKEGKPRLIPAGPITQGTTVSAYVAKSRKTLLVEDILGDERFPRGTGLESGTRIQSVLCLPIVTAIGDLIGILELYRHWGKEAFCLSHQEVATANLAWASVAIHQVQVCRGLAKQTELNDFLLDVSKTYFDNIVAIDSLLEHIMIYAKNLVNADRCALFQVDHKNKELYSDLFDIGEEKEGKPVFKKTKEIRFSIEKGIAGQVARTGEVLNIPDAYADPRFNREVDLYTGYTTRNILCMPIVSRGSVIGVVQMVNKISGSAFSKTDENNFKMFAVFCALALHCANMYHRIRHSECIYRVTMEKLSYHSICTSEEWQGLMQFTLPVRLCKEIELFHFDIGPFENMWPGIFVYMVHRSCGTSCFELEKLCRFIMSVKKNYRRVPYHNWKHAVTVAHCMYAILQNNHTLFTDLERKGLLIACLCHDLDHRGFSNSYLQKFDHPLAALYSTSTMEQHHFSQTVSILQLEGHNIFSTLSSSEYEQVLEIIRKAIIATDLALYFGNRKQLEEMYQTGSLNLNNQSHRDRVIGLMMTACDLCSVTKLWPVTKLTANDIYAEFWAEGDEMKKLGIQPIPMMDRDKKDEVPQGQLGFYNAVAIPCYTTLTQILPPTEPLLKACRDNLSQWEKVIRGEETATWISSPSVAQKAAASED

[6] = test system: Rattus norvegicus; experiment: Inhibition of PDE10A in po dosed rat assessed as increase in striatal cGMP level after 2 hrs relative to vehicle-treated control; type: functional, organism-based
How it was run: (§2)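 Rats given the compound orally. Striatal cGMP is measured 2 h after dosing and expressed relative to vehicle-injected controls.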

[7] = test system: Rattus norvegicus; experiment: Toxicity in rat assessed as decrease in lean body mass up to 10 mg/kg, po administered for 7 days relative to vehicle-treated control; type: organism-based; parameters: dose 10 mg/kg, route oral; conditions: in vivo, 168 h
How it was run: (§3)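 Rats are dosed orally for 7 days, with olanzapine at 4 mg/kg as the comparator. Weight gain, body fat, and lean body mass are measured against vehicle, n = 12/group.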

[8] = test system: Rattus norvegicus; experiment: Toxicity in rat assessed as decrease in total body fat up to 10 mg/kg, po administered for 7 days relative to vehicle-treated control; type: organism-based; parameters: dose 10 mg/kg, route oral; conditions: in vivo, 168 h; how it was run: as §3
[9] = test system: Rattus norvegicus; experiment: Toxicity in rat assessed as decrease in weight gain up to 10 mg/kg, po administered for 7 days relative to vehicle-treated control; type: organism-based; parameters: dose 10 mg/kg, route oral; conditions: in vivo, 168 h; how it was run: as §3
[10] = test system: Rattus norvegicus; experiment: Toxicity in rat assessed as induction of catalepsy up to 50 mg/kg, po; type: organism-based; parameters: dose 50 mg/kg, route oral; conditions: in vivo
How it was run: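 Catalepsy in rats is scored by fore-limb retraction (paw test) after oral administration, with haloperidol at 1.5 mg/kg as the control.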

[11] = test system: Rattus norvegicus; experiment: Toxicity in rat assessed as increase in prolactin level up to 50 mg/kg, po; type: organism-based; parameters: dose 50 mg/kg, route oral; conditions: in vivo
How it was run: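 Circulating prolactin is measured in rats after oral administration, with haloperidol at 1.5 mg/kg as the control.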

[12] = test system: Rattus norvegicus; experiment: Antipsychotic activity in rat assessed as increase in cognitive function at 1 mg/kg, po by NOR assay; type: functional, organism-based; parameters: dose 1 mg/kg
[13] = organism: Rattus norvegicus; experiment: Antipsychotic activity in rat by conditioned avoidance response assay; type: functional, organism-based
[14] = test system: Rattus norvegicus; experiment: Inhibition of PDE10A in rat assessed as increase in striatal cGMP level at 30 mg/kg, po after 2 hrs relative to vehicle-treated control; type: functional; parameters: scale not given: the % may be the effect or the level left; how it was run: as §2
[15] = Plasma concentration in rat at 3 mg/kg, po at 2 hrs; type: ADME, organism-based; parameters: dose 3 mg/kg, route oral
How it was run: (§4)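 Plasma drug concentration is sampled 2 h after oral dosing in the rat hyperlocomotion study.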

[16] = test system: Rattus norvegicus; experiment: Antipsychotic activity in rat assessed as inhibition of MK801-induced hyperlocomotion at 3 mg/kg, po; type: functional, organism-based; parameters: dose 3 mg/kg
How it was run: (§5)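 Oral dosing in rats challenged with the psychostimulant MK-801. Locomotor activity is scored against vehicle-only animals and against animals given MK-801 alone.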

[17] = test system: Canis familiaris; experiment: Cardiotoxicity in dog assessed as QTc prolongation at 13,29 and 42 mg/kg, iv administered sequentially at 30 mins periods; type: toxicity, organism-based, Canis lupus familiaris; parameters: dose 42 mg/kg, route intravenous; conditions: in vivo, 0.5 h
[18] = test system: Salmonella typhimurium; experiment: Mutagenicity against Salmonella typhimurium up to 5000 ug/plate by Ames test; type: toxicity, organism-based; conditions: salmonella enterica subsp. enterica serovar typhimurium
[19] = Clearance in monkey; type: ADME, organism-based, Macaca mulatta; conditions: rhesus monkey, in vivo
[20] = Clearance in dog; type: ADME, organism-based, Canis lupus familiaris; conditions: in vivo
[21] = Clearance in rat; type: ADME, organism-based; conditions: in vivo
[22] = organism: Homo sapiens; experiment: Selectivity ratio of Ki for human PDE11A to Ki for human PDE10A
[23] = organism: Homo sapiens; experiment: Selectivity ratio of Ki for human PDE9A to Ki for human PDE10A
[24] = organism: Homo sapiens; experiment: Selectivity ratio of Ki for human PDE8A to Ki for human PDE10A
[25] = organism: Homo sapiens; experiment: Selectivity ratio of Ki for human PDE7A to Ki for human PDE10A
[26] = organism: Homo sapiens; experiment: Selectivity ratio of Ki for human PDE6A to Ki for human PDE10A
[27] = organism: Homo sapiens; experiment: Selectivity ratio of Ki for human PDE5A to Ki for human PDE10A
[28] = organism: Homo sapiens; experiment: Selectivity ratio of Ki for human PDE4A to Ki for human PDE10A
[29] = organism: Homo sapiens; experiment: Selectivity ratio of Ki for human PDE3A to Ki for human PDE10A
[30] = organism: Homo sapiens; experiment: Selectivity ratio of Ki for human PDE2A to Ki for human PDE10A
[31] = organism: Homo sapiens; experiment: Selectivity ratio of Ki for human PDE1A to Ki for human PDE10A
[32] = biological target: T1, Nuclear receptor subfamily 1 group I member 2 (Homo sapiens, UniProt O75469); experiment: Activation of PXR
T1 sequence (O75469 whole entry): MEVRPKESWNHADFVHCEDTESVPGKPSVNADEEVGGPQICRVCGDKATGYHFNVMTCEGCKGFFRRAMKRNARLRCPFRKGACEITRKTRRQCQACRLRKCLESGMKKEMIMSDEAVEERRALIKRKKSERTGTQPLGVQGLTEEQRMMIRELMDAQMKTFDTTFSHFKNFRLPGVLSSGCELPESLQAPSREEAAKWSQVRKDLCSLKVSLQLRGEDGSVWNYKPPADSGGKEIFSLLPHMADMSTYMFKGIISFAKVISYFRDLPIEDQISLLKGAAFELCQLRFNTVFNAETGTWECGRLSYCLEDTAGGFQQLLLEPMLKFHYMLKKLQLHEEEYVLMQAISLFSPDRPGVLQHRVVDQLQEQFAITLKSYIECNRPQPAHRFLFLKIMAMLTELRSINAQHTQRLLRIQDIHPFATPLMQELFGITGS

[33] = Time-dependent inhibition of cytochrome P450; type: ADME
[34] = Reversible inhibition of cytochrome P450; type: ADME
[35] = test system: Rattus norvegicus; experiment: Antipsychotic activity in po dosed rat assessed as inhibition of MK801-induced hyperlocomotion; type: functional, organism-based; how it was run: as §5
[36] = Plasma concentration in rat at 4.5 mg/kg, po at 2 hrs; type: ADME, organism-based; parameters: dose 4.5 mg/kg, route oral; how it was run: as §4
[37] = test system: Rattus norvegicus; experiment: Antipsychotic activity in rat assessed as inhibition of MK801-induced hyperlocomotion at 4.5 mg/kg, po; type: functional, organism-based; parameters: dose 4.5 mg/kg; how it was run: as §5

## Cc1cc2c(s1)Nc1ccccc1N=C2N1CCN(C)CC1 [OLANZAPINE]
[1]
  Activity: Toxic
[2]
  Activity: Toxic
[3]
  Activity: Toxic

## CN(CCc1ccccn1)c1nc(-c2ccccn2)nc2c1CN(C(=O)Nc1ccccc1)CC2
[4]
  solubility: > 75 µM
[5]
  Ki: 864 nM

## Cc1ccncc1NC(=O)N1CCc2nc(-c3ccc(O)nc3)nc(OC(C)C)c2C1
[5]
  Ki: 63 nM

## COCCOc1nc(-c2ccc(Cl)nc2)nc2c1CN(C(=O)c1ncn3ccccc13)CC2 [THPP-1]
[6]
  inhibition: Dose-dependent effect
[7]
  Activity: Non-toxic
[8]
  Activity: Non-toxic
[9]
  Activity: Non-toxic
[10]
  Activity: Non-toxic
[11]
  Activity: Non-toxic
[12]
  Activity: Active
[13]
  Activity: Dose-dependent effect
[14]
  Activity: >150%
[15]
  concentration at 2 h: 730 nM
[16]
  Activity: Active
[17]
  Activity: Non-toxic
[18]
  Activity: Non-toxic
[19]
  clearance: 7.7 mL/min/kg
[20]
  clearance: 3.8 mL/min/kg
[21]
  clearance: 6 mL/min/kg
[22]
  Ratio Ki: 300
[23]
  Ratio Ki: > 1000
[24]
  Ratio Ki: > 1000
[25]
  Ratio Ki: > 1000
[26]
  Ratio Ki: 44
[27]
  Ratio Ki: 116
[28]
  Ratio Ki: > 1000
[29]
  Ratio Ki: > 1000
[30]
  Ratio Ki: > 1000
[31]
  Ratio Ki: > 1000
[32]
  Activity: Not Active
[33]
  inhibition (INH): Not Active
[34]
  inhibition (INH): Not Active
[35]
  inhibition: Dose-dependent effect
[4]
  solubility: 20 µM (≈ 9.3 µg/mL)

## CN(CCc1ccccn1)c1nc(-c2ccncc2)nc2c1CN(C(=O)Nc1cccc(F)c1)CC2
[4]
  solubility: > 75 µM
[5]
  Ki: 156 nM

## Cc1ccc(-c2nc3c(c(OC(C)C)n2)CN(C(=O)Nc2cnccc2C)CC3)cn1
[5]
  Ki: 8 nM

## CC(C)Oc1nc(-c2ccc(Cl)nc2)nc2c1CN(C(=O)c1cn(C)cn1)CC2.Cl
[20]
  clearance: 0.94 mL/min/kg
[21]
  clearance: 2.4 mL/min/kg
[36]
  concentration at 2 h: 3000 nM
[37]
  inhibition: Active
[35]
  inhibition: Dose-dependent effect
[4]
  solubility: 69 µM

## Cc1ccncc1NC(=O)N1CCc2nc(-c3ccc(C(F)(F)F)nc3)nc(OC(C)C)c2C1
[5]
  Ki: 247 nM

## CN(CCc1ccccn1)c1nc(-c2ccncc2)nc2c1CN(C(=O)Nc1ccncc1)CC2
[4]
  solubility: > 75 µM
[5]
  Ki: 117 nM

## Cc1ccncc1NC(=O)N1CCc2nc(-c3ccc(Cl)nc3)nc(OC(C)C)c2C1
[5]
  Ki: 0.6 nM

## CN(CCc1ccccn1)c1nc(-c2ccncc2)nc2c1CN(C(=O)Nc1ccccc1)CC2
[4]
  solubility: > 75 µM
[5]
  Ki: 94 nM

## CN(CCc1ccccn1)c1nc(-c2ccncc2)nc2c1CN(C(=O)c1ccc(Cl)cc1)CC2
[4]
  solubility: > 75 µM
[5]
  Ki: 522 nM

## COCCOc1nc(-c2ccncc2)nc2c1CN(C(=O)Nc1ccccc1)CC2
[4]
  solubility: > 75 µM
[5]
  Ki: 135 nM

## Cc1nc2c(c(N(C)CCc3ccccn3)n1)CN(C(=O)Nc1ccccc1)CC2
[5]
  Ki: 4340 nM

## COc1nc(-c2cccnc2)nc2c1CN(C(=O)Nc1ccccc1)CC2
[4]
  solubility: > 75 µM
[5]
  Ki: 93 nM

## CN(CCc1ccccn1)c1nc(-c2ccccc2)nc2c1CN(C(=O)Nc1ccccc1)CC2
[5]
  Ki: 500 nM
